The values below come from ChEMBL document CHEMBL1121403, “Synthesis and mutagenicity of A-ring reduced analogues of 7,12-dimethylbenz[a]anthracene” (1980).

Assay [1] has as its system Salmonella typhimurium. Briefly: Mutagenic activity by measuring net reverent colonies per 10 ug of compound with Salmonella Typhimurium (TA 98 strain) in absence of S9 fraction. It counts as functional, Salmonella enterica subsp. enterica serovar Typhimurium. In short, it runs like this: (§1)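 Standard Ames soft-agar plating with doses given in Me2SO. Five or more doses from 1 to ≥10 μg/plate were tested with and without S-9 mix from PCB-induced rat liver, at 20 μL S-9/plate from a common pool. Duplicate plates per dose, triplicate for spontaneous revertants. 2-Aminoanthracene served as activation control. Net revertants per 10 μg came from regression of the linear dose-response portion.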

The test system of assay [2] is Salmonella typhimurium. Briefly: Mutagenic activity by measuring net reverent colonies per 10 ug of compound with Salmonella Typhimurium (TA1537 strain) in presence of S9 fraction; - indicates no mutagenic response. Conditions: Salmonella enterica subsp. enterica serovar Typhimurium. It counts as functional, organism-based. A digest of the protocol: (§2)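 Frame-shift strain TA1537 in Ames soft-agar plating with doses given in Me2SO, tested at up to 15 or 10 μg/plate with and without S-9 (PCB-induced rat liver, 20 μL/plate). Duplicate plates per dose, triplicate spontaneous. Scored mutagenic if reversion was dose-dependent and at least twice spontaneous. Values were normalized to net revertants per 10 μg.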

In assay [3] the test system is Salmonella typhimurium. Description: Mutagenic activity by measuring net reverent colonies per 10 ug of compound with Salmonella Typhimurium (TA 98 strain) in presence of S9 fraction. It counts as functional, Salmonella enterica subsp. enterica serovar Typhimurium. In short, it runs like this:
as §1

For assay [4], the system named is Salmonella typhimurium. Briefly: Mutagenic activity by measuring net reverent colonies per 10 ug of compound with Salmonella Typhimurium (TA 100 strain) in presence of S9 fraction. It counts as functional, Salmonella enterica subsp. enterica serovar Typhimurium. A digest of the protocol: as §1
Assay [5] relates to Salmonella typhimurium. Description: Mutagenic activity by measuring net reverent colonies per 10 ug of compound with Salmonella Typhimurium (TA1537 strain) in absence of S9 fraction; - indicates no mutagenic response. It counts as functional, organism-based. Conditions: Salmonella enterica subsp. enterica serovar Typhimurium. In short, it runs like this:
as §2

In assay [6] the test system is Salmonella typhimurium. Briefly: Mutagenic activity by measuring net reverent colonies per 10 ug of compound with Salmonella Typhimurium (TA 100 strain) in absence of S9 fraction. It counts as functional, Salmonella enterica subsp. enterica serovar Typhimurium. A digest of the protocol: as §1
Assay [7] deals with Salmonella typhimurium. Description: Mutagenic activity by measuring net reverent colonies per 10 ug of compound with Salmonella Typhimurium (TA 98 strain) in absence of S9 fraction; - indicates no mutagenic response. It counts as functional, organism-based. Conditions: Salmonella enterica subsp. enterica serovar Typhimurium. In short, it runs like this:
as §1

Assay [8] concerns Salmonella typhimurium. Briefly: Mutagenic activity by measuring net reverent colonies per 10 ug of compound with Salmonella Typhimurium (TA1537 strain) in presence of S9 fraction. It counts as functional, Salmonella enterica subsp. enterica serovar Typhimurium. A digest of the protocol:
as §2

The test system of assay [9] is Salmonella typhimurium. Briefly: Mutagenic activity by measuring net reverent colonies per 10 ug of compound with Salmonella Typhimurium (TA 100 strain) in absence of S9 fraction; - indicates no mutagenic response. It counts as functional, organism-based. Conditions: Salmonella enterica subsp. enterica serovar Typhimurium. A digest of the protocol:
as §1

Assay [10] has as its system Salmonella typhimurium. Description: Mutagenic activity by measuring net reverent colonies per 10 ug of compound with Salmonella Typhimurium (TA1537 strain) in absence of S9 fraction. It counts as functional, Salmonella enterica subsp. enterica serovar Typhimurium. A digest of the protocol: as §2

Take `Cc1c2ccccc2c(C)c2c3c(ccc12)C=CCC3`: the Activity in the assay on Salmonella typhimurium [1] is 146; in the assay with Salmonella typhimurium [2], “Not toxic”; in the assay with Salmonella typhimurium [3] it was 25; in the assay with Salmonella typhimurium [4], 69; in the assay with Salmonella typhimurium [5], “Not toxic”; in the assay on Salmonella typhimurium [6] it was 58.

With `Cc1c2ccccc2c(C)c2c1ccc1ccccc12`, the Activity result is “Not toxic” in the assay with Salmonella typhimurium [7]; 15 in the assay with Salmonella typhimurium [8]; 58 in the assay on Salmonella typhimurium [3]; 489 in the assay on Salmonella typhimurium [4]; “Not toxic” in the assay with Salmonella typhimurium [5]; “Not toxic” in the assay on Salmonella typhimurium [9].

Consider `Cc1c2ccccc2c(C)c2c3c(ccc12)CCCC3`, for which the Activity with Salmonella typhimurium [1] is reported as 47; in the assay with Salmonella typhimurium [8], 7; in the assay with Salmonella typhimurium [10], 42; in the assay on Salmonella typhimurium [3], 78; with Salmonella typhimurium [4], 270; with Salmonella typhimurium [6] it was 173.
